Our source for the Activity values is ChEMBL document CHEMBL2384907, “Identification of substituted pyrimido[5,4-b]indoles as selective Toll-like receptor 4 ligands” (J Med Chem, 2013).

Activity calls are given as the source filed them. The calls are words filed in the database; no cut-off is given here.

Holding throughout (format): cell-based
The target of assay [1] is Toll-like receptor 3 (Homo sapiens) (UniProt O15455). The assay can be described thus: Activation of human TLR3 transfected in HEK293 cells at 10 uM after 20 to 24 hrs by SEAP assay.
The target of assay [2] is T1, Toll-like receptor 4 (Mus musculus) (UniProt Q9QUK6).
T1 sequence (whole entry): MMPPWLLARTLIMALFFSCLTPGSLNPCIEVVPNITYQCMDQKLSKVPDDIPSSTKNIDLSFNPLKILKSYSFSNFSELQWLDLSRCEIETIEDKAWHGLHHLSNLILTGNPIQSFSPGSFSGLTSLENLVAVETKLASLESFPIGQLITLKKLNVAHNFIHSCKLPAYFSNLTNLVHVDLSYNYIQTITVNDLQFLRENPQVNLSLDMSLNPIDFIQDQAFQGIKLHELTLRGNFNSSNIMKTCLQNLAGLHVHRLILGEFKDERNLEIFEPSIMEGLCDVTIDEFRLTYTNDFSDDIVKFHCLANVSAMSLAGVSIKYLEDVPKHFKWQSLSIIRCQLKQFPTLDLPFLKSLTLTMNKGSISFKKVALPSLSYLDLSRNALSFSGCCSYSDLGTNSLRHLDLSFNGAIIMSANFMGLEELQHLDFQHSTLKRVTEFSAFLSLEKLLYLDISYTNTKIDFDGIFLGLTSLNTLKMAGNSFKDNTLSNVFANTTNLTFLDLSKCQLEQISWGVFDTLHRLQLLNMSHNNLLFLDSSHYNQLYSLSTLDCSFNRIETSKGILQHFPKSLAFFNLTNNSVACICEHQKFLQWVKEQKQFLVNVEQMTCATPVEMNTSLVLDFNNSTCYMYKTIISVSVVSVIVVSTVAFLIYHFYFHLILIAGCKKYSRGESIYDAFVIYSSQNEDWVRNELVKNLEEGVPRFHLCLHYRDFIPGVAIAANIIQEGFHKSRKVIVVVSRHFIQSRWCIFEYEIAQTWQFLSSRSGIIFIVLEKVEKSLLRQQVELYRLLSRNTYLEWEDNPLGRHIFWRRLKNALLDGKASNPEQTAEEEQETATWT
The assay can be described thus: Activation of TLR4-mediated type 1 IFN release in C57BL/6 mouse BMDC cells after overnight incubation by luciferase reporter gene assay. A digest of the protocol: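 Wild-type BMDC incubated overnight with graded concentrations (0.5% DMSO vehicle); 50 μL supernatant put on L929-ISRE luciferase reporter cells (5 × 10^4/well, DMEM-10) for 6 h; luciferase read, quantified against mouse IFN-β standard. Mean ± SEM of triplicates, two independent experiments.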
A general note: In a reporter assay the amount or activity of a reporter protein is the signal.

The target in assay [3] is Toll-like receptor 4 (Homo sapiens) (UniProt O00206). In words: Activation of TLR4 in human PBMC cells assessed as AUC of IL8 release at 10 uM after 18 hrs by ELISA relative to N-cyclohexyl-2-(4-oxo-3-phenyl-4,5-dihydro-3H-pyrimido[5,4-b]indol-2-ylthio)acetamide. Put shortly:
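Human PBMC from buffy coats, 1 × 10^6/mL in complete RPMI, 18 h at 37 °C, 5% CO2 with compound at 10 μM; IL-8 in supernatant by ELISA, normalized to reference hit set at 100. LPS 10 ng/mL positive control.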
(In general: An ELISA detects its analyte on a solid surface through an enzyme-linked reagent.)

Assay [4] deals with Toll-like receptor 4/MD-2/CD14 (Homo sapiens) (UniProt O00206+Q9Y6Y9+P08571). In words: Activation of human TLR4/MD-2/CD14 transfected in HEK293 cells at 10 uM after 20 to 24 hrs by SEAP assay.
Assay [5] has as its target T1, Toll-like receptor 4 (Mus musculus). In words: Activation of TLR4 in C57BL/6 mouse BMDC cells assessed as AUC of IL6 release after 18 hrs by ELISA relative to N-cyclohexyl-2-(4-oxo-3-phenyl-4,5-dihydro-3H-pyrimido[5,4-b]indol-2-ylthio)acetamide. Put shortly:
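C57BL/6 bone marrow DC, 10^5 cells/well in RPMI-10% FCS, 18 h at 37 °C with titrated doses 312 nM–10 μM; supernatant IL-6 by ELISA. Each curve converted to percent activity (background subtracted, plate-adjusted), AUC by trapezoid method, normalized to reference hit set at 100 per experiment. LPS 10 ng/mL positive control; 0.5% DMSO vehicle.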

For assay [6], the target named is T2, Toll-like receptor 8 (Homo sapiens) (UniProt Q9NR97).
T2 sequence (whole entry): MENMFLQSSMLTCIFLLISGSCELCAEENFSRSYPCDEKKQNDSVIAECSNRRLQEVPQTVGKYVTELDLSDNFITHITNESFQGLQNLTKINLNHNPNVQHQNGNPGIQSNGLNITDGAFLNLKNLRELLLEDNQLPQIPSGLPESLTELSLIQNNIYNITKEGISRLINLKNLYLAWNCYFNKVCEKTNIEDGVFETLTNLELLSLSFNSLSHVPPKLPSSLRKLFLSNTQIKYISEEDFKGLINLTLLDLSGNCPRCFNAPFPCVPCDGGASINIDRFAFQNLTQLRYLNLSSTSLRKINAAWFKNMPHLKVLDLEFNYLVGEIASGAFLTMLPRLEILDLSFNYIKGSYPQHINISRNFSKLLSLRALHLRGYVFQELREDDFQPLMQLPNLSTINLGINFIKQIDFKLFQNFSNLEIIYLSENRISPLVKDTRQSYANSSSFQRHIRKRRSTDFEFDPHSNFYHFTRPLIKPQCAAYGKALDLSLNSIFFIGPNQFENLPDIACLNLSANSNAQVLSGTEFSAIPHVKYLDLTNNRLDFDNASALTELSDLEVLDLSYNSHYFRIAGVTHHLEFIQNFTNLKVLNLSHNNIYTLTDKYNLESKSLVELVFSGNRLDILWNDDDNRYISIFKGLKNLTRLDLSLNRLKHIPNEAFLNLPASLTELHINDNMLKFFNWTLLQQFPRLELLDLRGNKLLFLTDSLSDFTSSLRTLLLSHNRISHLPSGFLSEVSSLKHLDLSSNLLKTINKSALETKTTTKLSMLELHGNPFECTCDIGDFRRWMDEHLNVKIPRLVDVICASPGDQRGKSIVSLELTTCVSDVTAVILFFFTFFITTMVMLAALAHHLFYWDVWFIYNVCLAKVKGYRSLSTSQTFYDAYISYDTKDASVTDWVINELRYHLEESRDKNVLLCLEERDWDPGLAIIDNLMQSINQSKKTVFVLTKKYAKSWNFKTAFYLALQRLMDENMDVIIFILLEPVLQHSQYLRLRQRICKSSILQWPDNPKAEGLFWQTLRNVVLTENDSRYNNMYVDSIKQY
The assay can be described thus: Activation of human TLR8 transfected in HEK293 cells at 10 uM after 20 to 24 hrs by SEAP assay.

For assay [7], the target named is Toll-like receptor 2 (Homo sapiens) (UniProt O60603). The assay can be described thus: Activation of human TLR2 transfected in HEK293 cells at 10 uM after 20 to 24 hrs by SEAP assay.
Chain of Toll-like receptor 2 (Homo sapiens) (O60603 whole entry): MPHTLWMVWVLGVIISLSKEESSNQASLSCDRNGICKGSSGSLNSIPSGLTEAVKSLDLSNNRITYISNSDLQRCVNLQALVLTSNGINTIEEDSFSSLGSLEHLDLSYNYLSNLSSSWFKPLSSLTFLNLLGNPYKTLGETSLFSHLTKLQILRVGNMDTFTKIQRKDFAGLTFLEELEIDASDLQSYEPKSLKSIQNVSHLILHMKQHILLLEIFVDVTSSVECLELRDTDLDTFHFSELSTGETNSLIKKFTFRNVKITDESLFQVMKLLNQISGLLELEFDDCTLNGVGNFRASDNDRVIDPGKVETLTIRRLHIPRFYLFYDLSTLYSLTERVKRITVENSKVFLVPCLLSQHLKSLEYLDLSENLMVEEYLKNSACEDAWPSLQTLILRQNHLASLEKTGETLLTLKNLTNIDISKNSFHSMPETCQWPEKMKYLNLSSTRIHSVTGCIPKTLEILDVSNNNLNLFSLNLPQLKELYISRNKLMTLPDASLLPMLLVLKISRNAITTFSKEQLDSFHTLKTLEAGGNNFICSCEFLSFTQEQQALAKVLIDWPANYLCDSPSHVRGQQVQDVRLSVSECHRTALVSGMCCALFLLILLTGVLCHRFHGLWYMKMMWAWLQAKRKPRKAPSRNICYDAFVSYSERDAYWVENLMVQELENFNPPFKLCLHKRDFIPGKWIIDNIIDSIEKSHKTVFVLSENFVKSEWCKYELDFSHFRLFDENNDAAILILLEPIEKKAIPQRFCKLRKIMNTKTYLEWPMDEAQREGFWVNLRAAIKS

Chain of Toll-like receptor 3 (Homo sapiens) (O15455 whole entry): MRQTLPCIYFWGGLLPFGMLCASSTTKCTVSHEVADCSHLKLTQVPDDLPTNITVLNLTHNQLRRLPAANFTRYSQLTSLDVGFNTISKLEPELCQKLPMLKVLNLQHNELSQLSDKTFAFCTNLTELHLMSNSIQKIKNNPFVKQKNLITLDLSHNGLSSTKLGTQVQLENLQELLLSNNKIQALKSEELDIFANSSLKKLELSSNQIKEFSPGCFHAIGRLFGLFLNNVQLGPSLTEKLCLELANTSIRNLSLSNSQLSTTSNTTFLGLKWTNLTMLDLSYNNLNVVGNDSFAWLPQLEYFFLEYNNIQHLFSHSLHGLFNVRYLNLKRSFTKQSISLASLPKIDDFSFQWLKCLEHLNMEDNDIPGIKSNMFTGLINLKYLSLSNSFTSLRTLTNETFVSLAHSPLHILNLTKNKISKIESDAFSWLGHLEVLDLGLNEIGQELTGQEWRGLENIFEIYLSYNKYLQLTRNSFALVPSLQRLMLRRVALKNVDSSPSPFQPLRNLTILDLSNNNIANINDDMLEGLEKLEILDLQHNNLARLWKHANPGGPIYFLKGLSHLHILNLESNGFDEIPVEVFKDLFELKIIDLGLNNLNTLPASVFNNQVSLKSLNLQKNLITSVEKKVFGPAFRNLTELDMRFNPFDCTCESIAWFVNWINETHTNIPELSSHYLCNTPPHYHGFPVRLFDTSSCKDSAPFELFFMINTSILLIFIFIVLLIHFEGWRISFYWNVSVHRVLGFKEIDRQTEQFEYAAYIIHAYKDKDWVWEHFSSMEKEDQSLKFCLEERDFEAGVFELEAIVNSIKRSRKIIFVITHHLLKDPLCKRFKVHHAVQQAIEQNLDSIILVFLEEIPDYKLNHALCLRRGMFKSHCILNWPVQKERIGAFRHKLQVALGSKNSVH
Chain of Toll-like receptor 4 (Homo sapiens) (O00206 whole entry): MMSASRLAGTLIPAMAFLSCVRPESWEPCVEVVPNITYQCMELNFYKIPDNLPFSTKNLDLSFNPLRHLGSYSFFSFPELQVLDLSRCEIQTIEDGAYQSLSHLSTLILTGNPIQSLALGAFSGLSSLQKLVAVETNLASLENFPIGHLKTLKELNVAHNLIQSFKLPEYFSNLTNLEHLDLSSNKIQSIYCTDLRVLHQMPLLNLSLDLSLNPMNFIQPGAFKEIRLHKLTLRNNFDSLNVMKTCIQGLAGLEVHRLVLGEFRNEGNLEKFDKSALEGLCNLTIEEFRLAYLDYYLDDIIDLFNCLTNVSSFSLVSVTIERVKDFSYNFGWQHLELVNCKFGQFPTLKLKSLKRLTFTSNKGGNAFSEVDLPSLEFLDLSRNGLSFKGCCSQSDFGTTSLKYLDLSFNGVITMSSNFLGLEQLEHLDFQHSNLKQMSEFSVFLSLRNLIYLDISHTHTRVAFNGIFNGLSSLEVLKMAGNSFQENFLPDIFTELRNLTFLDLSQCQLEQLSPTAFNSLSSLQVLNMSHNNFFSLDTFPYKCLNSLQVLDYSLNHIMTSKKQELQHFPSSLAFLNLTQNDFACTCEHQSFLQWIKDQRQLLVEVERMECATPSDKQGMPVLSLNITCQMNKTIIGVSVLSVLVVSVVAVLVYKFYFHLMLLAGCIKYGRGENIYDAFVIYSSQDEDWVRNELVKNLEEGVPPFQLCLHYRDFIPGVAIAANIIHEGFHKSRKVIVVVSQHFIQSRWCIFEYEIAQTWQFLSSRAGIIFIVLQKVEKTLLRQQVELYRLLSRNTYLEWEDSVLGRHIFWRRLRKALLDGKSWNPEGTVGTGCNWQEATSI

Take `O=C(CSc1nc2c([nH]c3ccccc32)c(=O)n1-c1ccccc1)NC1CCCCC1`: the outcome in assay [1], in assay [6] and in assay [7] was inactive. The Activity entry in assay [2] is “Dose-dependent effect”; in assay [3], 100%; in assay [5] it was 100%. Also, the outcome in assay [4] was Active.
